Measurements reported in ChEMBL document CHEMBL3244008, “Design of species- or isozyme-specific enzyme inhibitors. 2. Differences between a bacterial and a mammalian thymidine kinase in the effect of thymidine substituents on affinity for the thymidine site” (J Med Chem, 1979).
Values belong to the compound of their own block, whether it stands above or below them. The source made the active and inactive calls. No cut-off for these calls is given here.

Experiments:
[1] = tested on: Escherichia coli B; experiment: Inhibition of Escherichia coli B thymidine kinase using [2-14C]-thymidine as substrate assessed as formation of [14C]-TMP at 0.5 mM after 10 mins by liquid scintillation spectrometric analysis relative to control
How it was run: (§1)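 E. coli thymidine kinase (fraction V, purified from frozen cells; 7.2 × 10⁻⁶ units per assay) in Tris-HCl 71 mM, MgCl2 2.85 mM, MnCl2 0.71 mM, ATP 5.7 mM, BSA and [2-14C]thymidine 82 μM with test compound. The mixture was held at 37 °C for 10 min, then boiled. [14C]TMP was resolved by paper electrophoresis (pH 7.6) and scintillation-counted, with the unincubated blank subtracted.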

[2] = tested on: Escherichia coli B; experiment: Inhibition of Escherichia coli B thymidine kinase using [2-14C]-thymidine as substrate assessed as formation of [14C]-TMP at 2 mM after 10 mins by liquid scintillation spectrometric analysis relative to control; how it was run: as §1
[3] = tested on: Escherichia coli B; experiment: Inhibition of Escherichia coli B thymidine kinase using [2-14C]-thymidine as substrate assessed as formation of [14C]-TMP at 1 mM after 10 mins by liquid scintillation spectrometric analysis relative to control; how it was run: as §1
[4] = tested on: Escherichia coli B; experiment: Activity of Escherichia coli B thymidine kinase assessed as [14C]-TMP formation at 500 uM after 1 hr by liquid scintillation spectrometric analysis; details: tested as the 14C-labelled form
[5] = tested on: Escherichia coli B; experiment: Activity of Escherichia coli B thymidine kinase assessed as [14C]-TMP formation at 450 uM after 1 hr by liquid scintillation spectrometric analysis; details: tested as the 14C-labelled form
[6] = tested on: Escherichia coli B; experiment: Activation of Escherichia coli B thymidine kinase using [2-14C]-thymidine as substrate assessed as formation of [14C]-TMP at 0.1 mM after 10 mins by liquid scintillation spectrometric analysis relative to control; how it was run: as §1
[7] = tested on: Escherichia coli B; experiment: Activation of Escherichia coli B thymidine kinase using [2-14C]-thymidine as substrate assessed as formation of [14C]-TMP at 0.5 mM after 10 mins by liquid scintillation spectrometric analysis relative to control; how it was run: as §1
[8] = tested on: Escherichia coli B; experiment: Activation of Escherichia coli B thymidine kinase using [2-14C]-thymidine as substrate assessed as formation of [14C]-TMP at 2 mM after 10 mins by liquid scintillation spectrometric analysis relative to control; how it was run: as §1
[9] = tested on: Escherichia coli B; experiment: Activation of Escherichia coli B thymidine kinase using [2-14C]-thymidine as substrate assessed as formation of [14C]-TMP at 8 mM after 10 mins by liquid scintillation spectrometric analysis relative to control; how it was run: as §1
[10] = Non-competitive inhibition of Escherichia coli B thymidine kinase using [2-14C]-thymidine as substrate assessed as formation of [14C]-TMP after 10 mins by Lineweaver-Burk double reciprocal plot analysis; details: read-out: I50
How it was run: (§2)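 Fraction V E. coli thymidine kinase was assayed with MgATP 5.7 mM and Mg/Mn salts in Tris-HCl at 37 °C for 10 min, reading [14C]TMP after electrophoresis. Four or more thymidine levels (20–160 μM) were used at each of two inhibitor levels plus an inhibitor-free control, all in duplicate. Ki (competitive) or I50 (noncompetitive) came from replots of Lineweaver-Burk slopes against inhibitor concentration, reproducible to ±7%.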

[11] = Competitive inhibition of Escherichia coli B thymidine kinase using [2-14C]-thymidine as substrate assessed as formation of [14C]-TMP after 10 mins by Lineweaver-Burk double reciprocal plot analysis; details: read-out: Ki(app); how it was run: as §2
[12] = tested on: Escherichia coli B; experiment: Inhibition of Escherichia coli B thymidine kinase using [2-14C]-thymidine as substrate assessed as formation of [14C]-TMP at 4 mM after 10 mins by liquid scintillation spectrometric analysis relative to control; how it was run: as §1
[13] = tested on: Escherichia coli B; experiment: Inhibition of Escherichia coli B thymidine kinase using [2-14C]-thymidine as substrate assessed as formation of [14C]-TMP at 8 mM after 10 mins by liquid scintillation spectrometric analysis relative to control; how it was run: as §1
[14] = tested on: Escherichia coli B; experiment: Activity of Escherichia coli B thymidine kinase assessed as [14C]-TMP formation at 775 uM after 1 hr by liquid scintillation spectrometric analysis relative to thymidine; details: tested as the 14C-labelled form
[15] = tested on: Escherichia coli B; experiment: Activation of Escherichia coli B thymidine kinase using [2-14C]-thymidine as substrate assessed as formation of [14C]-TMP at 1 mM after 10 mins by liquid scintillation spectrometric analysis relative to control; how it was run: as §1
[16] = tested on: Escherichia coli B; experiment: Inhibition of Escherichia coli B thymidine kinase using [2-14C]-thymidine as substrate assessed as formation of [14C]-TMP at 16 mM after 10 mins by liquid scintillation spectrometric analysis relative to control; how it was run: as §1
[17] = tested on: Escherichia coli B; experiment: Non-competitive inhibition of Escherichia coli B thymidine kinase using [2-14C]-thymidine as substrate assessed as formation of [14C]-TMP at 16 mM after 10 mins by Lineweaver-Burk double reciprocal plot analysis

Structure (SMILES): CCNc1ccn([C@H]2C[C@H](O)[C@@H](CO)O2)c(=O)n1
- inhibition [1]: 0%
- inhibition [2]: 0%

Structure (SMILES): CCn1c(=O)ccn([C@H]2C[C@H](O)[C@@H](CO)O2)c1=O
- inhibition [1]: 12%
- inhibition [3]: 22%

Structure (SMILES): CC(=O)N(C)CCCCN(C)C[C@H]1O[C@@H](n2cc(C)c(=O)[nH]c2=O)C[C@@H]1O
- inhibition [2]: 14%
- inhibition [3]: 14%

Structure (SMILES): CC(=O)N[C@H]1C[C@H](n2cc(C)c(=O)[nH]c2=O)O[C@@H]1CO
- IC50 [10]: 6.1 mM

Structure (SMILES): CCCCCCNC[C@H]1O[C@@H](n2cc(C)c(=O)[nH]c2=O)C[C@@H]1O
- Ki [11]: 2.6 mM

Structure (SMILES): N#Cc1cn([C@H]2C[C@H](O)[C@@H](CO)O2)c(=O)[nH]c1=O
- inhibition [1]: 23%
- inhibition [2]: 40%

Structure (SMILES): CCNc1cn([C@H]2C[C@H](O)[C@@H](CO)O2)c(=O)[nH]c1=O
- inhibition [1]: 0%
- inhibition [2]: 0%

Structure (SMILES): CC(=O)N(C)CCN(C)C[C@H]1O[C@@H](n2cc(C)c(=O)[nH]c2=O)C[C@@H]1O
- inhibition [2]: 0%
- inhibition [3]: 0%

Structure (SMILES): CC(=O)NCC(O)[C@H]1O[C@@H](n2cc(C)c(=O)[nH]c2=O)C[C@@H]1O (stereo in doubt; 4a)
- Ki [11]: 1.25 mM

Structure (SMILES): Cc1cn([C@H]2C[C@H](O)[C@@H](CSCCO)O2)c(=O)[nH]c1=O
- Activity [7]: 15%
- Activity [15]: 28%
- Activity [8]: 25%

Structure (SMILES): CC(=O)NC[C@H]1O[C@@H](n2cc(C)c(=O)[nH]c2=O)C[C@@H]1O
- inhibition [1]: 0%
- inhibition [3]: 0%

Structure (SMILES): Cc1cn([C@H]2C[C@H](O)[C@@H](CN)O2)c(=O)[nH]c1=O
- Ki [11]: 0.32 mM

Structure (SMILES): CCn1c(=O)c(C)cn([C@H]2C[C@H](O)[C@@H](CO)O2)c1=O
- inhibition [1]: 30%
- inhibition [3]: 44%
- IC50 [10]: 1.25 mM

Structure (SMILES): CCC(=O)NCC(O)[C@H]1O[C@@H](n2cc(C)c(=O)[nH]c2=O)C[C@@H]1O (single isomer, unassigned; more polar)
- Ki [11]: 6.6 mM

Structure (SMILES): CCC(=O)NCC(O)[C@H]1O[C@@H](n2cc(C)c(=O)[nH]c2=O)C[C@@H]1O (single isomer, unassigned; less polar)
- Ki [11]: 0.85 mM

Structure (SMILES): CCOC1N([C@H]2C[C@H](O)[C@@H](CO)O2)C(=O)NC(=O)C1(C)Br (single isomer, unassigned; less polar)
- inhibition [16]: 0%
- inhibition [17]: inactive

Structure (SMILES): Cc1cn([C@H]2C[C@H](N)[C@@H](CO)O2)c(=O)[nH]c1=O [3-AMINO- 3-DEOXYTHYMIDINE]
- IC50 [10]: 2.75 mM

Structure (SMILES): Nc1cn([C@H]2C[C@H](O)[C@@H](CO)O2)c(=O)[nH]c1=O
- IC50 [10]: 28 mM

Structure (SMILES): CC(=O)NCC(O)[C@H]1O[C@@H](n2cc(C)c(=O)[nH]c2=O)C[C@@H]1O (mixture of isomers)
- Ki [11]: 2 mM

Structure (SMILES): O=c1ccn([C@H]2C[C@H](O)[C@@H](CO)O2)c(=O)[nH]1 [DEOXYURIDINE]
- Ki [11]: 0.29 mM

Next, values leading:

- Activity [4]: inactive
- Activity [5]: inactive
Structure (SMILES): CC(=O)NCC(O)[C@H]1O[C@@H](n2cc(C)c(=O)[nH]c2=O)C[C@@H]1O (stereo partly specified)

- Activity [6]: 120%
- Activity [7]: 126%
- Activity [8]: 125%
- Activity [9]: 106%
Structure (SMILES): Cc1cn([C@H]2C[C@H](O)[C@@H](CSCCC(=O)O)O2)c(=O)[nH]c1=O

- Activity [6]: 70%
- Activity [7]: 63%
- Activity [8]: 46%
Structure (SMILES): CCSC[C@H]1O[C@@H](n2cc(C)c(=O)[nH]c2=O)C[C@@H]1O

- inhibition [12]: 28%
- inhibition [13]: 36%
Structure (SMILES): CCNC[C@H]1O[C@@H](n2cc(C)c(=O)[nH]c2=O)C[C@@H]1O

- Activity [14]: < 0.021%
Structure (SMILES): CC(=O)NCc1cn([C@H]2C[C@H](O)[C@@H](CO)O2)c(=O)[nH]c1=O

- inhibition [1]: 45%
- inhibition [3]: 59%
- IC50 [10]: 0.65 mM
Structure (SMILES): CCCCCn1c(=O)c(C)cn([C@H]2C[C@H](O)[C@@H](CO)O2)c1=O

- inhibition [1]: 0%
- inhibition [3]: 0%
Structure (SMILES): CCCC(=O)NC[C@H]1O[C@@H](n2cc(C)c(=O)[nH]c2=O)C[C@@H]1O

- IC50 [10]: 47.5 mM
Structure (SMILES): O=c1ccn([C@@H]2O[C@H](CO)[C@@H](O)[C@H]2O)c(=O)[nH]1 [URIDINE]

- Activity [6]: -5%
- Activity [8]: -4%
- Activity [9]: 22%
Structure (SMILES): CC[S+]([O-])C[C@H]1O[C@@H](n2cc(C)c(=O)[nH]c2=O)C[C@@H]1O (stereo partly specified)

- inhibition [2]: 14%
- inhibition [3]: 14%
Structure (SMILES): CC(=O)N(C)CCCCCCN(C)C[C@H]1O[C@@H](n2cc(C)c(=O)[nH]c2=O)C[C@@H]1O

- inhibition [1]: 28%
- inhibition [3]: 39%
Structure (SMILES): CCCn1c(=O)c(C)cn([C@H]2C[C@H](O)[C@@H](CO)O2)c1=O

- inhibition [1]: 0%
- inhibition [2]: 0%
Structure (SMILES): CC(=O)NCCC(=O)Nc1cn([C@H]2C[C@H](O)[C@@H](CO)O2)c(=O)[nH]c1=O

- inhibition [1]: 0%
- inhibition [2]: 0%
Structure (SMILES): Nc1ccn([C@H]2C[C@H](O)[C@@H](CO)O2)c(=O)n1

- inhibition [1]: 14%
- inhibition [3]: 25%
Structure (SMILES): NCc1cn([C@H]2C[C@H](O)[C@@H](CO)O2)c(=O)[nH]c1=O

- inhibition [1]: 18%
- inhibition [3]: 35%
Structure (SMILES): CCCn1c(=O)ccn([C@H]2C[C@H](O)[C@@H](CO)O2)c1=O

- inhibition [1]: 15%
- inhibition [2]: 15%
Structure (SMILES): CC(=O)Nc1cn([C@H]2C[C@H](O)[C@@H](CO)O2)c(=O)[nH]c1=O

- inhibition [2]: 11%
- inhibition [16]: 17%
- inhibition [17]: inactive
Structure (SMILES): CCOC1N([C@H]2C[C@H](O)[C@@H](CO)O2)C(=O)NC(=O)C1(C)Br (single isomer, unassigned)

- Activity [6]: -2%
- Activity [7]: -1%
- Activity [8]: 42%
- Activity [9]: 65%
Structure (SMILES): Cc1cn([C@H]2C[C@H](O)[C@@H](C[S+]([O-])CCC(=O)O)O2)c(=O)[nH]c1=O (stereo partly specified)

- inhibition [1]: 9%
- inhibition [2]: 12%
Structure (SMILES): CCCCNC[C@H]1O[C@@H](n2cc(C)c(=O)[nH]c2=O)C[C@@H]1O

- Activity [6]: 61%
- Activity [7]: 60%
- Activity [8]: 62%
- Activity [9]: 35%
Structure (SMILES): Cc1cn([C@H]2C[C@H](O)[C@@H](CSCCCC(=O)O)O2)c(=O)[nH]c1=O

- IC50 [10]: 0.32 mM
Structure (SMILES): CCS[C@H]1C[C@H](n2cc(C)c(=O)[nH]c2=O)O[C@@H]1CO
